Source: ChEMBL document CHEMBL1124737, “Synthesis and alpha 2-adrenoceptor effects of substituted catecholimidazoline and catecholimidazole analogues in human platelets” (J Med Chem, 1990)
pEC50, pIC50: −log10 of the molar value. One block for each compound: values may come before it.

What was measured:
Homo sapiens [1] = species: Homo sapiens; assay: Inhibition potency against primary wave responses to epinephrine; type: functional, organism-based; settings: read-out: pA2 (converted)
Homo sapiens [2] = species: Homo sapiens; assay: Log concentration that produces maximum response against epinephrine-induced platelet aggregation; type: functional, organism-based
Homo sapiens [3] = species: Homo sapiens; assay: Stimulatory activity against serotonin secretion (SEC).; type: functional, organism-based
Homo sapiens [4] = species: Homo sapiens; assay: Inhibition of AA+phentolamine by the compound in response of AGG; type: functional, organism-based
Outline: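 Citrated platelet-rich plasma from medication-free human volunteers was read by Born turbidometric aggregometry. Phentolamine (1 μM) was added 1 min before the drug and 2 min before arachidonic acid, used at the minimum concentration giving maximal aggregation. IC50 was taken from the maximal change in light transmittance after 4 min, read from percent inhibition versus log concentration plots. Data are from 3–5 preparations.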

Homo sapiens [5] = species: Homo sapiens; assay: Inhibition of ADP by the compound in response of AGG; type: functional, organism-based
Outline: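 The drug was added 1 min before ADP, used at the minimum concentration giving maximal aggregation, in citrated human platelet-rich plasma from medication-free donors. Born turbidometric aggregometry was used. IC50 came from the maximal change in light transmittance after 6 min, using percent inhibition versus log concentration plots. Data are from 3–5 preparations.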

Homo sapiens [6] = species: Homo sapiens; assay: Inhibition of Arachidonic acid by the compound in response of AGG; type: functional, organism-based
Outline: (§1)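 Human platelet-rich plasma from medication-free volunteers, citrate anticoagulated (9:1). Inducer at the minimum concentration giving maximal aggregation. Inhibitor added 1 min before inducer. Turbidometric (Born) aggregation read as the maximal change in light-transmittance amplitude after 4 min. U46619 runs include 1 mM aspirin. IC50 taken from percent inhibition vs log concentration plots; 3–5 preparations.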

Homo sapiens [7] = species: Homo sapiens; assay: Inhibition of U-46,619 by the compound in response of AGG; type: functional, organism-based; outline: as §1
Homo sapiens [8] = species: Homo sapiens; assay: Inhibition of U-46,619 + phentolamine by the compound in response of AGG; type: functional, organism-based
Outline: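 Human citrated platelet-rich plasma was incubated with 1 mM aspirin. Phentolamine (1 μM) was added 1 min before the drug and 2 min before U46619, used at the minimal maximally-aggregating concentration. Turbidometric aggregation was followed, and IC50 was based on the maximal transmittance change at 4 min, from percent inhibition versus log concentration plots. Data are from 3–5 preparations.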

[9] = biological target: Serotonin (5-HT) receptor; assay: Inhibition of AA+phentolamine by the compound in response of SEC; type: functional, Homo sapiens
Outline: (§2)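 Phentolamine 1 μM added 1 min before the test drug and 2 min before the inducer (AA or U46619, at minimum maximally effective concentration). Aspirin 1 mM in U46619 runs. Secretion read as radioactivity release. IC50 from percent inhibition vs log concentration; 3–5 preparations.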

[10] = biological target: Serotonin (5-HT) receptor; assay: Inhibition of ADP by the compound in response of SEC; type: functional, Homo sapiens
Outline: (§3)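 Inducer at the minimum concentration giving maximal aggregation; inhibitor added 1 min before it. Dense-granule secretion measured as release of radioactivity. U46619 runs include 1 mM aspirin. IC50 from percent inhibition vs log concentration; 3–5 preparations.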

[11] = biological target: Serotonin (5-HT) receptor; assay: Inhibition of Arachidonic acid by the compound in response of SEC; type: functional, Homo sapiens; outline: as §3
[12] = biological target: Serotonin (5-HT) receptor; assay: Inhibition of U-46,619 by the compound in response of SEC; type: functional, Homo sapiens; outline: as §3
[13] = biological target: Serotonin (5-HT) receptor; assay: Inhibition of U-46,619 + phentolamine by the compound in response of SEC; type: functional, Homo sapiens; outline: as §2
Homo sapiens [14] = species: Homo sapiens; assay: Effective concentration for primary wave aggregation was determined; type: functional, organism-based
Outline: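 Citrated (9:1) platelet-rich plasma from medication-free human donors. Compound given alone to platelets preincubated 1 min with 1 mM aspirin. Born turbidometric aggregation, maximal change in light transmittance amplitude. EC50 taken from individual plots of percent response versus log concentration. Values in parentheses give number of experiments.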

Homo sapiens [15] = species: Homo sapiens; assay: Effective concentration for secondary wave aggregation was determined; type: functional, organism-based
Homo sapiens [16] = species: Homo sapiens; assay: Log concentration that produces maximum response against epinephrine-induced platelet aggregation (primary wave AGG); type: functional, organism-based
Homo sapiens [17] = species: Homo sapiens; assay: Inhibitory concentration of compound against primary aggregation of induced by R-8; type: functional, organism-based

Structure (SMILES): Oc1ccc(C[C@H]2CNC=N2)cc1O
- Kb (Homo sapiens [1]): 3.24 µM

Structure (SMILES): Cl.Oc1ccc(Cc2ncc[nH]2)cc1O
- pIC50 (Homo sapiens [3]): 4.44
- pIC50 (Homo sapiens [4]): 3.84
- pIC50 (Homo sapiens [5]): 3.58
- pIC50 (Homo sapiens [6]): 3.18
- pIC50 (Homo sapiens [7]): 2.79
- pIC50 (Homo sapiens [8]): 3.13
- Log IC50 [9]: -3.79
- Log IC50 [10]: -3.46
- Log IC50 [11]: -3.18
- Log IC50 [12]: -2.81
- Log IC50 [13]: -3.09

Structure (SMILES): Oc1ccc(C[C@@H]2CNC=N2)cc1O
- pEC50 (Homo sapiens [14]): 5.30
- pEC50 (Homo sapiens [15]): 5.31
- pEC50 (Homo sapiens [16]): 5.29

More lines, now with the values ahead:

- pEC50 (Homo sapiens [2]): 4.41
Structure (SMILES): Oc1ccc(C(O)c2ncc[nH]2)cc1O (configuration not stated)

- pIC50 (Homo sapiens [17]): 5.96
Structure (SMILES): COC(=O)[C@@H]1[C@H]2C[C@H]3c4[nH]c5ccccc5c4CCN3C[C@@H]2CC[C@@H]1O [YOHIMBINE]
